Laboratory results as given in PMC10149104 (Journal of medicinal chemistry, 2023).

What was measured:
[1] = test system: BMDMs from C57BL/6J mice and RAW264.7 cells; assay: LDH release and GSDMD cleavage in mouse BMDMs and RAW264.7 cells; type: cell-based; conditions: VbP 10 μM, CQ31/CQ80 20 μM, 24 h
Procedure, shortened: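 BMDMs: bone marrow is collected from femurs and tibias of 7–12-week-old C57BL/6J mice, strained (70 μm) and RBC-lysed. Cells are cultured 6 days at 37 °C in DMEM with 10% FBS and 15–20% L-cell medium, then replated. RAW264.7 cells are grown in DMEM with 10% FBS and seeded at 5 × 10^5 per well in 12-well plates. Both receive compound for 24 h. LDH is read relative to a Triton X-100 lysis control, and immunoblots use an anti-mouse GSDMD rabbit monoclonal. RAW264.7 data are means ± SEM, n = 3.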

[2] = test system: N/TERT-1 immortalized keratinocytes; assay: CTG cell viability in N/TERT-1 keratinocytes; type: cell-based, human; conditions: VbP 10 μM, CQ compounds 20 μM, 24 h
Procedure, shortened: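 N/TERT-1 keratinocytes are grown in keratinocyte serum-free medium with 1× penicillin/streptomycin, bovine pituitary extract (25 μg/mL) and EGF (0.2 ng/mL) at 37 °C in 5% CO2. Plating density is 2000 cells/well in 384-well plates, with compound added by pin tool. After 24 h, CellTiter-Glo reagent is added, plates are shaken 2 min, held 10 min at 25 °C, and luminescence is read. Values are means ± SEM of three biological replicates.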

[3] = test system: DOX-inducible CARD8 E274R mutant THP-1 cells; assay: CARD8 E274R mutant NT degradation assay in CARD8^−/− THP-1 cells; type: cell-based, human; conditions: DOX 100 ng/mL 16 h; VbP 10 μM, CQ31/CQ80 20 μM, VP-OMe 1 mM, MeBs 10 μM; 6 h
Procedure, shortened: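 Parental CARD8-knockout THP-1 cells carry a stably integrated doxycycline-inducible CARD8 E274R construct. Cells are grown in RPMI 1640 with L-glutamine and 10% FBS at 37 °C in 5% CO2. They are induced with or without DOX (100 ng/mL, 16 h), then exposed to test compounds for 6 h.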

recombinant XPNPEP1 = recombinant XPNPEP1 (Homo sapiens, UniProt Q9NQW7); assay: Inhibition of recombinant XPNPEP1, H-Lys; type: biochemical; conditions: recombinant XPNPEP1
Sequence of recombinant XPNPEP1 (Q9NQW7 whole entry): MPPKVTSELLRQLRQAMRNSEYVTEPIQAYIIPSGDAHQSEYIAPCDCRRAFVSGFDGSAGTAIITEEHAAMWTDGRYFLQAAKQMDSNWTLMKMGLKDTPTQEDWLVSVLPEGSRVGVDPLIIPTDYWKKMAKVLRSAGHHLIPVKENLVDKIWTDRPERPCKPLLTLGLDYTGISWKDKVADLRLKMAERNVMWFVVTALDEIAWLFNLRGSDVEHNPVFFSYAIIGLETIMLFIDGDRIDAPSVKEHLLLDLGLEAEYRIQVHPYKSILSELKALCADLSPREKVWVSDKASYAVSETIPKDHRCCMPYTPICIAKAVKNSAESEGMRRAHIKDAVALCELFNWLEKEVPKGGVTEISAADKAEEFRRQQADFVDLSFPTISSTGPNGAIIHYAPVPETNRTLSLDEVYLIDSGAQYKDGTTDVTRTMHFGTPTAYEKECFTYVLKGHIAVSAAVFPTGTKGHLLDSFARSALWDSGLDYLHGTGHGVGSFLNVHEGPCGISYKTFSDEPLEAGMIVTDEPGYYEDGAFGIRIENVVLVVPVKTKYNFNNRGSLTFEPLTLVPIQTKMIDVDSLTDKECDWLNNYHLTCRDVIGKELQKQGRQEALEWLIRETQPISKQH

MV4;11 cells = assay: PI uptake in MV4; type: cell-based, human; conditions: 6.25 μM; WT, CASP1^−/−, CARD8^−/− cells
Procedure, shortened: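 MV4;11 cells (WT, CASP1−/− or CARD8−/−) were plated at 2 × 10^4 cells/well in 384-well format in RPMI and treated with test compound (6.25 μM) for 6 h before PI uptake monitoring. PI was added at 10 μM final. Fluorescence (Ex/Em 535/617 nm) was read every 5 min at 37 °C, baseline-corrected to DMSO vehicle and normalised to maximum response.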

[4] = after 24 h; cited from earlier work
OCI-AML2 cells [5] = assay: CTG cell viability in WT and CARD8^−/− OCI-AML2 cells; type: cell-based, human; conditions: 24 h
Procedure, shortened: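 Test compound was added by pintool at various concentrations to OCI-AML2 cells (WT or CARD8−/−) plated at 2000 cells/well in 384-well format, in RPMI 1640 with L-glutamine and 10% FBS. Cells were incubated for 24 h at 37 °C in 5% CO2. CellTiter-Glo was then added, plates were shaken for 2 min and held at 25 °C for 10 min, and luminescence was read.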

[6] = test system: MV4;11, OCI-AML2, and THP-1 cells; assay: LDH release and GSDMD cleavage immunoblot in WT and CARD8^−/− cells; type: cell-based, human; conditions: 20 μM, 24 h, but not CARD8^−/−
recombinant human PEPD = biological target: T1, recombinant human PEPD (Homo sapiens, UniProt P12955); assay: Inhibition of recombinant PEPD, alanine release assay; type: biochemical
T1 sequence (P12955 1-493): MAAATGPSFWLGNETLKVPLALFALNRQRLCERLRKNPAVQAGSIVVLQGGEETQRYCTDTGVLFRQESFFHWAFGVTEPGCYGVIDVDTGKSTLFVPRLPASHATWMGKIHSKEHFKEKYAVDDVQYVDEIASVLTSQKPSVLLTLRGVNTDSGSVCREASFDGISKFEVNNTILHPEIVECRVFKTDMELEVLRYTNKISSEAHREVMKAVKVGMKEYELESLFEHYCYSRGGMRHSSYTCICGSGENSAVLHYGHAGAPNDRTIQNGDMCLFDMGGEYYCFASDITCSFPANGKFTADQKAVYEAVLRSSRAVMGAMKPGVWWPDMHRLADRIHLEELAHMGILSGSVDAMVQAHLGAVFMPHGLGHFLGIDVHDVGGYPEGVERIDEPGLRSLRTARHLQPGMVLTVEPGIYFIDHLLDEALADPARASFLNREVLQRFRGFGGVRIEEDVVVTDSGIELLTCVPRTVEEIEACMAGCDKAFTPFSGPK

human resting T cells = assay: GSDMD cleavage in human resting T cells; type: cell-based; conditions: 20 μM, 24 h
Procedure, shortened: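 Primary human T cells (>90% purity by flow cytometry) are thawed in RPMI-1640 with 10% FBS and cultured with 30 U/mL IL-2. Cells receive test compound for 24 h, then are washed twice in PBS and lysed by sonication. Protein is normalized before SDS-PAGE, and blots are probed with an anti-GSDMD rabbit polyclonal and imaged by infrared fluorescence.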

[7] = Stability in cell culture supernatants; type: in vitro ADME
Procedure, shortened: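 Test compounds are incubated in conditioned medium collected from MV4;11 cultures for 24 h at 37 °C. Intact compound and the free acid product are then quantified by LC/MS, with species identified by retention time. Values are means ± SEM of three biological replicates.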

[8] = biological target: CARD8-DPP9 ternary complex in HEK 293T^CASP1+GSDMD cells (Homo sapiens, UniProt Q86TI2); assay: dTAG-based CARD8-DPP9 ternary complex disruption assay; type: cell-based; conditions: dTAG-13 500 nM; VbP 10 μM, CQ31 20 μM, CQ80 20 μM, VP-OMe 1 mM; 6 h; LDH release
Sequence of CARD8-DPP9 ternary complex in HEK 293T^CASP1+GSDMD cells (Q86TI2 whole entry, one chain of several): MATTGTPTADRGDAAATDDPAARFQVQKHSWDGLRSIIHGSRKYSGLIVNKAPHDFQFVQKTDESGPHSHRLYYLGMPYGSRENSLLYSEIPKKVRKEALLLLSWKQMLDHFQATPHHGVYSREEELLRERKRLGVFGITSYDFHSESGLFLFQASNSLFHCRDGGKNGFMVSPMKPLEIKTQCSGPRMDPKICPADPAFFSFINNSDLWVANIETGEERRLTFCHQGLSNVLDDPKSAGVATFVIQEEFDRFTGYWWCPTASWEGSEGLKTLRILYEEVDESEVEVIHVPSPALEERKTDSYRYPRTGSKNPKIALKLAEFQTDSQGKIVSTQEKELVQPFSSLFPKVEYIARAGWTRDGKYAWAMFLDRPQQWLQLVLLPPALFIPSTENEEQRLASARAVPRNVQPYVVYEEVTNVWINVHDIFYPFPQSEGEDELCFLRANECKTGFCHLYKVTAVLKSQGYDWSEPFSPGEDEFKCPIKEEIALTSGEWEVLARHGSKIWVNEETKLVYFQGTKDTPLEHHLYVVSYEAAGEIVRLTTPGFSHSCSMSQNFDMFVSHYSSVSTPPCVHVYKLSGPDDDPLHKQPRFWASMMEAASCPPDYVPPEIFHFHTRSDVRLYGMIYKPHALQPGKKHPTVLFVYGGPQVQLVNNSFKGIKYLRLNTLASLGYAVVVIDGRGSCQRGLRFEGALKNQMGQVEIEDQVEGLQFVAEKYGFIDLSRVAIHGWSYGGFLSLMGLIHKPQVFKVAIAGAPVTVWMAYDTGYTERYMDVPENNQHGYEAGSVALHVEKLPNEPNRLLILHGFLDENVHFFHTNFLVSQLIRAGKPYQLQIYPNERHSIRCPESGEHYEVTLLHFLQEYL

THP-1 cells = assay: LDH release and GSDMD cleavage in knockout THP-1 cells; type: cell-based, human; conditions: 20 μM, 24 h; for Pyroptosis in DPP8/9^−/− THP-1 cells: LDH release and GSDMD cleavage
OCI-AML2 cells [9] = assay: PI uptake in OCI-AML2 cells; type: cell-based, human; conditions: 6.25 μM, compared to CQ31
Procedure, shortened: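 OCI-AML2 cells (2 × 10^4 per well, 384-well, RPMI) are treated with 6.25 μM compound, with PI added at 10 μM final. PI fluorescence (Ex/Em 535/617 nm) is recorded at 37 °C every 5 min over 6 h. Signals are baseline-corrected to DMSO vehicle and normalized to the maximum response. Values are means ± SEM of three biological replicates.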

XPNPEP1 inhibition (in words) (recombinant XPNPEP1)	PEPD inhibition (in words) (recombinant human PEPD)	Time to conversion to CQ04 [7] [min]	Fraction remaining intact ([7]; after 24 h at 37 °C)	Compound	Pyroptosis in mouse BMDMs and RAW264.7 cells (rodent NLRP1 activation) [1]	Cell death in N/TERT-1 keratinocytes (human NLRP1 activation) [2]	Additional cell death in CARD8 E274R assay (NT degradation) [3]	PI uptake in MV4;11 cells (MV4;11 cells)	De-esterification to CQ04 in cell culture [4]	Cell death in OCI-AML2 cells (OCI-AML2 cells [5])	LDH release and GSDMD cleavage [6]	GSDMD cleavage in human resting T cells (human resting T cells)	Pyroptosis after dTAG-13 treatment (ternary complex destabilization) [8]	Sensitivity of PEPD and XPNPEP1 single knockout THP-1 cells (THP-1 cells)	Sensitivity of PEPD/XPNPEP1 double knockout THP-1 cells (THP-1 cells)	Pyroptosis in DPP8/9^−/− THP-1 cells (THP-1 cells)	Rate of lytic cell death by PI uptake in OCI-AML2 cells (OCI-AML2 cells [9])
–	–	–	–	CC(C)[C@H](N)C(=O)N1CCC[C@H]1B(O)O [VbP, ValboroPro, reference compound]	induced pyroptosis	induced cell death	did not cause substantially more death	–	–	–	–	–	–	–	–	–	–
inhibited PEPD and XPNPEP1 similarly	inhibited PEPD and XPNPEP1 similarly	≤ 30	–	COC(=O)[C@@H]1CCCN1C(=O)[C@@H](O)[C@H](N)CC(C)C [CQ31]	–	–	do not trigger as much degradation as MeBs	induced PI uptake in WT but not CASP1^−/− or CARD8^−/−	completely de-esterified	induced cell death in WT but not CARD8^−/−	induced lactate dehydrogenase (LDH) release and GSDMD cleavage	induced GSDMD cleavage	induce more pyroptosis after dTAG-13 treatment	sensitive	completely resistant	neither CQ80 nor CQ31 induced any additional pyroptosis	–
–	–	–	~ 50%	COC(=O)[C@H](CC(C)C)NC(=O)[C@@H]1CCCN1C(=O)[C@@H](O)[C@H](N)CC(C)C [CQ80, Methyl ((2S,3R)-3-Amino-2-hydroxy-5-methylhexanoyl)-l-prolyl-l-leucinate]	does not activate	does not activate	do not trigger as much degradation as MeBs	induced PI uptake in WT but not CASP1^−/− or CARD8^−/−	–	induced cell death in WT but not CARD8^−/−	induced lactate dehydrogenase (LDH) release and GSDMD cleavage	induced GSDMD cleavage	induce more pyroptosis after dTAG-13 treatment	sensitive	completely resistant	neither CQ80 nor CQ31 induced any additional pyroptosis	caused more rapid lytic cell death
